Drawing on ChEMBL document CHEMBL2069288, “Virtual screening leads to the discovery of novel non-nucleotide P2Y₁ receptor antagonists” (Bioorg Med Chem, 2012), this text covers Ki, inhibition and IC50 for 20 compounds.

The target of experiment [1] is T1, P2Y purinoceptor 1 (Homo sapiens, UniProt P47900). Briefly: Displacement of [125I]MRS2500 from human P2Y1R expressed in Sf9 cell membrane. In short, it runs like this:
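Competition binding used membranes of Sf9 insect cells expressing hP2Y1R, with [125I]MRS2500 at approximately 0.2 nM.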

Experiment [2] addresses T1, P2Y purinoceptor 1. Briefly: Antagonist activity at human P2Y1R expressed in human 1321N1 cells assessed as inhibition of 2-MeSADP-induced increase in intracellular calcium mobilization at 10 uM. Type of experiment: functional, cell-based. An outline of the steps: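 hP2Y1R-expressing 1321N1 cells were kept in DMEM with 5% FBS and geneticin, grown overnight to about 60–80% confluency, and loaded with Calcium 4 dye for 1 h at room temperature without washing. Test compound at 10 µM was added 20 min before 2-MeSADP (30 nM; curves 10−9–10−5 M). Read-out was fluorescence (ex 485/em 525 nm), peak minus basal, in triplicate.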
(In general: Calcium assays in cells follow changes in intracellular calcium, usually with a dye or a luminescent sensor.)

Experiment [3] deals with T1, P2Y purinoceptor 1. Briefly: Antagonist activity at human P2Y1R expressed in human 1321N1 cells assessed as inhibition of 2-MeSADP-induced increase in intracellular inositol phosphate generation. The class given is functional, cell-based. In short, it runs like this:
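In 1321N1 cells stably expressing hP2Y1R, cells were labeled 18–24 h at 37°C with 2-[3H]myo-inositol in inositol-free DMEM. Agonist-stimulated [3H]inositol phosphate accumulation was measured over 10 min at 37°C with 10 mM LiCl. Total inositol phosphates were separated by anion-exchange chromatography. IC50 is the mean of 3 independent concentration-effect curves.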

Experiment [4] has as its target T1, P2Y purinoceptor 1. Put plainly: Displacement of [125I]MRS2500 from human P2Y1R expressed in Sf9 cell membrane at 20 uM. An outline of the steps: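 Binding screen used hP2Y1R-expressing Sf9 cell membranes and about 0.2 nM [125I]MRS2500. Each test compound was applied at 20 µM, and the value is percent inhibition of specific radioligand binding.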
(Displacement assays read how much labelled ligand stays bound in the presence of the test substance.)

T1 sequence (P47900 whole entry): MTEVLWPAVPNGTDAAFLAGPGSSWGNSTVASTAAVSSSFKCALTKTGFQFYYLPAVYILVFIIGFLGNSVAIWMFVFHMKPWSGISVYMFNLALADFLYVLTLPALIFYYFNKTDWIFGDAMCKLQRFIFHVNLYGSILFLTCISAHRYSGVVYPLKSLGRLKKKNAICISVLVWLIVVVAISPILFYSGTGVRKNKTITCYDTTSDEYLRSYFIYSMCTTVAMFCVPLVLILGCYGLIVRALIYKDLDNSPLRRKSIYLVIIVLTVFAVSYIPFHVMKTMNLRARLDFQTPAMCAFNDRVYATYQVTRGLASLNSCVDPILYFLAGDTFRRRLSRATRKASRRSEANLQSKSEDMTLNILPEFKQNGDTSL

A word on the Ki: it is a dissociation constant, usually derived from enzyme kinetics or from competition with a known ligand. Read a high Ki as weaker binding. Usually inhibition stands for the relative decrease from the control value, in per cent. In experiment [1], `Cc1noc(NS(=O)(=O)c2ccc(NC(=O)Nc3ccc(C(F)(F)F)cc3)cc2)c1C` had a Ki of 45 µM. The inhibition in experiment [2] worked out at 32.7%.
For orientation: IC50 means the point on the concentration scale where inhibition reaches its midpoint. As to `Cc1noc(NS(=O)(=O)c2ccc(NC(=O)Nc3ccc(Cl)c(Cl)c3)cc2)c1C`, in experiment [1], the Ki was 13 µM. Further, the inhibition in experiment [2] was 36.8%. Besides, the 50% inhibitory concentration (IC50) in experiment [3] turned out to be 140 nM.
In turn, `Cc1noc(NS(=O)(=O)c2ccc(NC(=O)Nc3cccc(Cl)c3)cc2)c1C` yielded an inhibition constant (Ki) in experiment [1] not below 100 µM. The inhibition in experiment [2] was 21.7%.
In experiment [4], `Cn1c(=O)[nH]c(=O)c2nc(NCCCO)n(CC(O)COc3ccccc3)c21` (configuration not stated) gave an inhibition of 20%.
On to `Cc1cc(NC(=O)CSc2ccc3nnc(CCNS(=O)(=O)c4ccccc4)n3n2)no1`, for which the inhibition in experiment [4] came out at 20%.
As for `Cc1ccc(NC(=O)Nc2ccc(S(=O)(=O)Nc3onc(C)c3C)cc2)cc1C`, the inhibition in experiment [4] is less than 10%; in experiment [2] it was 9.4%. Besides, the IC50 in experiment [3] was 130 nM.
For the compound `CC1=C2C(=O)NC(SCC(=O)Nc3ccc(S(=O)(=O)NCCCC(=O)O)cc3)=NC2SC1C(=O)O` (configuration not stated), the inhibition in experiment [4] was 30%.
Still for that read-out and setting: then `O=C(CSC1=NC(=O)N(CCCN2CCOCC2)C2CCCC12)Nc1ccc2c(c1)OCO2` (configuration not stated), with 20%.
As for `Cc1noc(NS(=O)(=O)c2ccc(NC(=O)Nc3ccc(F)c(Cl)c3)cc2)c1C`, in experiment [1], the affinity, expressed as Ki, was 42 µM. For the same compound, the inhibition in experiment [2] turned out to be 31.3%.
Take `COc1ccc(NC(=O)Nc2ccc(S(=O)(=O)Nc3onc(C)c3C)cc2)cc1OC`: the results for the inhibition in experiment [4] and in experiment [2] were less than 10% and 9.1%, respectively.
As for `CCc1nnc(NS(=O)(=O)c2ccc(NC(=O)Nc3ccc(C(F)(F)F)cc3)cc2)s1`, the Ki in experiment [1] stood at 10 µM. That is a double-digit micromolar value.
Regarding `Cc1noc(NS(=O)(=O)c2ccc(NC(=O)Nc3ccccc3)cc2)c1C`, the inhibition in experiment [4] was less than 10%; in experiment [2], less than 5%.
With `COc1ccc(S(=O)(=O)NCC(c2ccc3c(c2)OCO3)N2CCN(C)CC2)cc1OC` (configuration not stated), the inhibition in experiment [4] was 20%.
Still for that read-out and setting: then `COc1ccc(S(=O)(=O)Nc2ccc3c(c2)C(=O)Nc2ccccc2O3)cc1OC`, with 20%.
In the case of `Cc1noc(NS(=O)(=O)c2ccc(NC(=O)Nc3cc(F)cc(F)c3)cc2)c1C`, the Ki in experiment [1] is not below 100 µM. Further, the inhibition in experiment [2] was determined as 10.2%.
Regarding `Cc1noc(NS(=O)(=O)c2ccc(NC(=O)Nc3ccc(F)c(F)c3)cc2)c1C`, the figures for the inhibition in experiment [4] and in experiment [2] were less than 10% and 11.3%, respectively.
For the compound `CN(C)CCCN(C(=O)c1ccco1)c1nc2cc3c(cc2s1)OCO3`, in experiment [4], the inhibition was 40%.
Still for that read-out and setting: then `Cn1nnc2c(Cc3ccc(S(N)(=O)=O)cc3)ncnc21`, with 20%.
On to `Cc1noc(NS(=O)(=O)c2ccc(NC(=O)Nc3cc(Cl)cc(Cl)c3)cc2)c1C`, for which the Ki in experiment [1] was 27 µM. Also, the inhibition in experiment [2] amounted to 17.6%.
On to `COc1cc(NS(=O)(=O)c2ccc(NC(=O)Nc3cccc(Cl)c3)cc2)nc(OC)n1`, for which the Ki in experiment [1] stood at 6 µM.
